Results published in ChEMBL document CHEMBL5058577, “EUbOPEN Chemogenomics Library 2 (Multiplex)” (2022).

Test system: U2OS
Experiment: Multiplex assay against U2OS
Type: toxicity, cell-based
Settings: human
How it was run: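 Hoechst33342, BioTracker Green Microtubule Cytoskeleton Dye, MitoTracker Red and Annexin V Alexa Fluor 680 were added to live cells at seeding, and imaging on a CQ1 microscope at 37°C and 5% CO2 followed compound addition. Gating by CellPathfinder machine learning separated cells into Hoechst high-intensity objects or normal cells, then normal cells into healthy, pyknosed or fragmented nuclei, then pyknosed cells into mitotic or apoptotic. Per cents of healthy-nucleus cells are reported for the tubulin, mitochondrial-mass and membrane-permeability phenotypes.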

[1] = 12 h, 1 µM, compound concentration 1 uM, replicate 1
[2] = 12 h, 1 µM, compound concentration 1 uM, replicate 2
[3] = 12 h, 10 µM, compound concentration 10 uM, replicate 1
[4] = 12 h, 10 µM, compound concentration 10 uM, replicate 2
[5] = 24 h, 1 µM, compound concentration 1 uM, replicate 1
[6] = 24 h, 1 µM, compound concentration 1 uM, replicate 2
[7] = 24 h, 10 µM, compound concentration 10 uM, replicate 1
[8] = 24 h, 10 µM, compound concentration 10 uM, replicate 2
[9] = 48 h, 1 µM, compound concentration 1 uM, replicate 1
[10] = 48 h, 1 µM, compound concentration 1 uM, replicate 2
[11] = 48 h, 10 µM, compound concentration 10 uM, replicate 1
[12] = 48 h, 10 µM, compound concentration 10 uM, replicate 2

## CCc1nn2c(C)cc(C)nc2c1Cc1ccc(-c2nnc(C3CCNCC3)o2)cc1
[1]
  Population Apoptotic (%): 42%
  Population Fragmented Nuclei (%): 28%
  Population Healthy Nuclei (%): 60%
  Population Hoechst High Intensity Objects (%): 3%
  Population Membrane Permeable-Phenotype (%): 12%
  Population Mitochondria Different-Phenotype (%): 10%
  Population Mitotic Cells (%): 57%
  Population Normal (%): 96%
  Population Pyknosed Nuclei (%): 10%
  Population Tubulin-Different-Phenotype (%): 11%
  Total Cell Count: 251
[2]
  Population Apoptotic (%): 85%
  Population Fragmented Nuclei (%): 9%
  Population Healthy Nuclei (%): 84%
  Population Hoechst High Intensity Objects (%): 2%
  Population Membrane Permeable-Phenotype (%): 14%
  Population Mitochondria Different-Phenotype (%): 17%
  Population Mitotic Cells (%): 14%
  Population Normal (%): 97%
  Population Pyknosed Nuclei (%): 6%
  Population Tubulin-Different-Phenotype (%): 4%
  Total Cell Count: 110
[3]
  Population Apoptotic (%): 68%
  Population Fragmented Nuclei (%): 24%
  Population Healthy Nuclei (%): 55%
  Population Hoechst High Intensity Objects (%): 5%
  Population Membrane Permeable-Phenotype (%): 26%
  Population Mitochondria Different-Phenotype (%): 43%
  Population Mitotic Cells (%): 31%
  Population Normal (%): 94%
  Population Pyknosed Nuclei (%): 20%
  Population Tubulin-Different-Phenotype (%): 28%
  Total Cell Count: 214
[4]
  Population Apoptotic (%): 77%
  Population Fragmented Nuclei (%): 8%
  Population Healthy Nuclei (%): 76%
  Population Hoechst High Intensity Objects (%): 2%
  Population Membrane Permeable-Phenotype (%): 30%
  Population Mitochondria Different-Phenotype (%): 62%
  Population Mitotic Cells (%): 22%
  Population Normal (%): 97%
  Population Pyknosed Nuclei (%): 14%
  Population Tubulin-Different-Phenotype (%): 44%
  Total Cell Count: 129
[5]
  Population Apoptotic (%): 80%
  Population Fragmented Nuclei (%): 26%
  Population Healthy Nuclei (%): 63%
  Population Hoechst High Intensity Objects (%): 2%
  Population Membrane Permeable-Phenotype (%): 4%
  Population Mitochondria Different-Phenotype (%): 6%
  Population Mitotic Cells (%): 20%
  Population Normal (%): 97%
  Population Pyknosed Nuclei (%): 10%
  Population Tubulin-Different-Phenotype (%): 3%
  Total Cell Count: 296
[6]
  Population Apoptotic (%): 87%
  Population Fragmented Nuclei (%): 13%
  Population Healthy Nuclei (%): 80%
  Population Hoechst High Intensity Objects (%): 3%
  Population Membrane Permeable-Phenotype (%): 7%
  Population Mitochondria Different-Phenotype (%): 12%
  Population Mitotic Cells (%): 12%
  Population Normal (%): 96%
  Population Pyknosed Nuclei (%): 6%
  Total Cell Count: 130
[7]
  Population Apoptotic (%): 77%
  Population Fragmented Nuclei (%): 24%
  Population Healthy Nuclei (%): 55%
  Population Hoechst High Intensity Objects (%): 3%
  Population Membrane Permeable-Phenotype (%): 9%
  Population Mitochondria Different-Phenotype (%): 40%
  Population Mitotic Cells (%): 22%
  Population Normal (%): 96%
  Population Pyknosed Nuclei (%): 19%
  Population Tubulin-Different-Phenotype (%): 7%
  Total Cell Count: 236
[8]
  Population Apoptotic (%): 71%
  Population Fragmented Nuclei (%): 15%
  Population Healthy Nuclei (%): 71%
  Population Membrane Permeable-Phenotype (%): 16%
  Population Mitochondria Different-Phenotype (%): 61%
  Population Mitotic Cells (%): 28%
  Population Pyknosed Nuclei (%): 13%
  Population Tubulin-Different-Phenotype (%): 28%
  Total Cell Count: 163
[9]
  Population Apoptotic (%): 90%
  Population Fragmented Nuclei (%): 17%
  Population Healthy Nuclei (%): 71%
  Population Hoechst High Intensity Objects (%): 2%
  Population Membrane Permeable-Phenotype (%): 6%
  Population Mitochondria Different-Phenotype (%): 2%
  Population Mitotic Cells (%): 10%
  Population Normal (%): 97%
  Population Pyknosed Nuclei (%): 10%
  Population Tubulin-Different-Phenotype (%): 4%
  Total Cell Count: 376
[10]
  Population Apoptotic (%): 85%
  Population Fragmented Nuclei (%): 12%
  Population Healthy Nuclei (%): 72%
  Population Membrane Permeable-Phenotype (%): 7%
  Population Mitochondria Different-Phenotype (%): 6%
  Population Mitotic Cells (%): 14%
  Population Pyknosed Nuclei (%): 14%
  Total Cell Count: 187
[11]
  Population Apoptotic (%): 82%
  Population Fragmented Nuclei (%): 24%
  Population Healthy Nuclei (%): 55%
  Population Hoechst High Intensity Objects (%): 2%
  Population Membrane Permeable-Phenotype (%): 10%
  Population Mitochondria Different-Phenotype (%): 29%
  Population Mitotic Cells (%): 17%
  Population Normal (%): 97%
  Population Pyknosed Nuclei (%): 19%
  Population Tubulin-Different-Phenotype (%): 3%
  Total Cell Count: 290
[12]
  Population Apoptotic (%): 75%
  Population Fragmented Nuclei (%): 12%
  Population Healthy Nuclei (%): 71%
  Population Membrane Permeable-Phenotype (%): 22%
  Population Mitochondria Different-Phenotype (%): 31%
  Population Mitotic Cells (%): 24%
  Population Pyknosed Nuclei (%): 15%
  Population Tubulin-Different-Phenotype (%): 18%
  Total Cell Count: 219
